Converted amounts (≈) assume the structure as drawn.
Test system: Lytechinus variegatus
Test: Antimitotic activity against Lytechinus variegatus at blastulae stage of egg development
Assay type: functional, tissue-based
Settings: Blastula stage
Outline: (§1)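 Eggs were fertilized with diluted sperm in filtered seawater, and fertilization was confirmed by elevation of the vitellin membrane. Compounds were added 5 min after fertilization over a 0.1–100 range. Incubation was at room temperature. Aliquots were fixed in equal-volume 10% formaldehyde at first cleavage, third cleavage and blastula. 100 eggs were scored per concentration for % normal development. IC50 and 95% CI came from nonlinear regression of 3 independent experiments.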

SMILES	IC50
CC(C)=CCc1c(O)ccc2c1OCC1c3cc4c(cc3OC21)OCO4 (stereo unspecified)	3.3 mg/L (≈ 9.36 µM)
C/C(=C\Cc1c(O)ccc2c1OCC1c3cc4c(cc3OC21)OCO4)CO (stereo unspecified)	0.43 mg/L (≈ 1.17 µM)
CC(CO)CCc1cc2c(cc1O)OCC1c3cc4c(cc3OC21)OCO4 (stereo unspecified)	1.7 mg/L (≈ 4.59 µM)
COc1cccc2c1C(=O)c1c(O)c3c(c(O)c1C2=O)C[C@@](O)(C(=O)CO)C[C@@H]3O[C@H]1C[C@H](N)[C@H](O)[C@H](C)O1 [DOXORUBICIN]	0.54 mg/L (≈ 0.994 µM)
CC1(C)C=Cc2c(ccc3c2OCC2c4cc5c(cc4OC32)OCO5)O1 (stereo unspecified) [LEIOCARPIN]	0.2 mg/L (≈ 0.571 µM)
Oc1ccc2c(c1)OC[C@H]1c3cc4c(cc3O[C@@H]21)OCO4 [MAACKIAIN]	4.6 mg/L (≈ 16.2 µM)

Test system: MDA-MB-435
Test: Cytotoxicity against human MDA-MB-435 cells by MTT assay
Assay type: functional, cell-based
Settings: not given
Outline: (§2)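 Cell lines were from NCI. Viability was read by MTT reduction to formazan. IC50 and 95% confidence interval came from nonlinear regression of three independent experiments.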

SMILES	IC50
CC(C)=CCc1c(O)ccc2c1OCC1c3cc4c(cc3OC21)OCO4 (stereo unspecified)	4.9 mg/L (≈ 13.9 µM)
C/C(=C\Cc1c(O)ccc2c1OCC1c3cc4c(cc3OC21)OCO4)CO (stereo unspecified)	> 25 mg/L
CC(CO)CCc1cc2c(cc1O)OCC1c3cc4c(cc3OC21)OCO4 (stereo unspecified)	16.9 mg/L (≈ 45.6 µM)
CC1(C)C=Cc2c(ccc3c2OCC2c4cc5c(cc4OC32)OCO5)O1 (stereo unspecified) [LEIOCARPIN]	13.7 mg/L (≈ 39.1 µM)
Oc1ccc2c(c1)OC[C@H]1c3cc4c(cc3O[C@@H]21)OCO4 [MAACKIAIN]	11.5 mg/L (≈ 40.5 µM)

Test system: Lytechinus variegatus
Test: Antimitotic activity against Lytechinus variegatus at tertiary cleavage stage of egg development
Assay type: functional, tissue-based
Settings: not given
Outline: as §1

SMILES	IC50
CC(C)=CCc1c(O)ccc2c1OCC1c3cc4c(cc3OC21)OCO4 (stereo unspecified)	4.8 mg/L (≈ 13.6 µM)
C/C(=C\Cc1c(O)ccc2c1OCC1c3cc4c(cc3OC21)OCO4)CO (stereo unspecified)	0.52 mg/L (≈ 1.41 µM)
CC(CO)CCc1cc2c(cc1O)OCC1c3cc4c(cc3OC21)OCO4 (stereo unspecified)	2.1 mg/L (≈ 5.67 µM)
COc1cccc2c1C(=O)c1c(O)c3c(c(O)c1C2=O)C[C@@](O)(C(=O)CO)C[C@@H]3O[C@H]1C[C@H](N)[C@H](O)[C@H](C)O1 [DOXORUBICIN]	0.34 mg/L (≈ 0.626 µM)
CC1(C)C=Cc2c(ccc3c2OCC2c4cc5c(cc4OC32)OCO5)O1 (stereo unspecified) [LEIOCARPIN]	0.4 mg/L (≈ 1.14 µM)
Oc1ccc2c(c1)OC[C@H]1c3cc4c(cc3O[C@@H]21)OCO4 [MAACKIAIN]	4.3 mg/L (≈ 15.1 µM)

Test system: Lytechinus variegatus
Test: Antimitotic activity against Lytechinus variegatus at primary cleavage stage of egg development
Assay type: functional, tissue-based
Settings: not given
Outline: as §1

SMILES	IC50
CC(C)=CCc1c(O)ccc2c1OCC1c3cc4c(cc3OC21)OCO4 (stereo unspecified)	15.2 mg/L (≈ 43.1 µM)
C/C(=C\Cc1c(O)ccc2c1OCC1c3cc4c(cc3OC21)OCO4)CO (stereo unspecified)	1.5 mg/L (≈ 4.07 µM)
CC(CO)CCc1cc2c(cc1O)OCC1c3cc4c(cc3OC21)OCO4 (stereo unspecified)	5.18 mg/L (≈ 14 µM)
COc1cccc2c1C(=O)c1c(O)c3c(c(O)c1C2=O)C[C@@](O)(C(=O)CO)C[C@@H]3O[C@H]1C[C@H](N)[C@H](O)[C@H](C)O1 [DOXORUBICIN]	6.28 mg/L (≈ 11.6 µM)
CC1(C)C=Cc2c(ccc3c2OCC2c4cc5c(cc4OC32)OCO5)O1 (stereo unspecified) [LEIOCARPIN]	1.1 mg/L (≈ 3.14 µM)
Oc1ccc2c(c1)OC[C@H]1c3cc4c(cc3O[C@@H]21)OCO4 [MAACKIAIN]	6.5 mg/L (≈ 22.9 µM)

Test system: HL-60
Test: Cytotoxicity against human HL60 cells by MTT assay
Assay type: functional, cell-based
Settings: not given
Outline: as §2

SMILES	IC50
CC(C)=CCc1c(O)ccc2c1OCC1c3cc4c(cc3OC21)OCO4 (stereo unspecified)	3.1 mg/L (≈ 8.8 µM)
C/C(=C\Cc1c(O)ccc2c1OCC1c3cc4c(cc3OC21)OCO4)CO (stereo unspecified)	16.2 mg/L (≈ 44 µM)
CC(CO)CCc1cc2c(cc1O)OCC1c3cc4c(cc3OC21)OCO4 (stereo unspecified)	> 25 mg/L
COc1cccc2c1C(=O)c1c(O)c3c(c(O)c1C2=O)C[C@@](O)(C(=O)CO)C[C@@H]3O[C@H]1C[C@H](N)[C@H](O)[C@H](C)O1 [DOXORUBICIN]	0.02 mg/L (≈ 0.0368 µM)
CC1(C)C=Cc2c(ccc3c2OCC2c4cc5c(cc4OC32)OCO5)O1 (stereo unspecified) [LEIOCARPIN]	5.5 mg/L (≈ 15.7 µM)
Oc1ccc2c(c1)OC[C@H]1c3cc4c(cc3O[C@@H]21)OCO4 [MAACKIAIN]	17.9 mg/L (≈ 63 µM)

Test system: HCT-8 (human)
Test: Cytotoxicity against human HCT-8 cells by MTT assay
Settings: not given

SMILES	IC50
CC(C)=CCc1c(O)ccc2c1OCC1c3cc4c(cc3OC21)OCO4 (stereo unspecified)	8.5 mg/L (≈ 24.1 µM)
C/C(=C\Cc1c(O)ccc2c1OCC1c3cc4c(cc3OC21)OCO4)CO (stereo unspecified)	8.8 mg/L (≈ 23.9 µM)
CC(CO)CCc1cc2c(cc1O)OCC1c3cc4c(cc3OC21)OCO4 (stereo unspecified)	10.8 mg/L (≈ 29.2 µM)
COc1cccc2c1C(=O)c1c(O)c3c(c(O)c1C2=O)C[C@@](O)(C(=O)CO)C[C@@H]3O[C@H]1C[C@H](N)[C@H](O)[C@H](C)O1 [DOXORUBICIN]	0.01 mg/L (≈ 0.0184 µM)
CC1(C)C=Cc2c(ccc3c2OCC2c4cc5c(cc4OC32)OCO5)O1 (stereo unspecified) [LEIOCARPIN]	6.9 mg/L (≈ 19.7 µM)
Oc1ccc2c(c1)OC[C@H]1c3cc4c(cc3O[C@@H]21)OCO4 [MAACKIAIN]	> 25 mg/L

Reference: ChEMBL document CHEMBL1137445, “Bioassay-guided fractionation of pterocarpans from roots of Harpalyce brasiliana Benth” (Bioorg Med Chem, 2007)
